The source made the active and inactive calls.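 Rule for the calls, unless noted: active = GFP response above 150% of the DMSO level; inconclusive = fewer than 70 events counted for a yeast strain; inactive = the rest.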

Experiment [1] can be described thus: hit retest on RPL19A-GFP reporter strain – cell-based, S. cerevisiae, flow cytometry, cherry picks, mother/daughter gates, confirmation (AID 2270;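 active = GFP response below 50% of the DMSO control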). As to conditions: 3 h, at 10 µM, stronger effect = lower value, 100 = same GFP as DMSO wells. (In flow cytometry, cells or beads pass a laser one at a time.)
The nature of experiment [2]: yeast TOR pathway reporter LAP4-GFP change – cell-based, cherry picks, flow cytometry, mother/daughter gates, confirmation (AID 2271;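 active = GFP response above 150% of the DMSO control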;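 note: ratio of sample to DMSO plate mean so 100% equals DMSO level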). Particulars: S. cerevisiae LAP4-GFP strain, 3 h, at 10 µM, stronger effect = higher value, 100 means same as DMSO control. The essentials:
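System: Alexa 633-stained baker's yeast GFP-fusion strain / Medium: synthetic complete (SC) yeast growth medium / Doses: compound at 10 µM, single point / Times: 3 h treatment at 30 °C with rotation / Detection: HT flow cytometry, GFP fluorescence channel / Benchmarks: DMSO-only negative wells, rapamycin 400 ng/mL positive wells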

The nature of experiment [3]: TOR pathway reporter MEP2-GFP, retest of hits – S. cerevisiae, flow cytometry GFP, cherry picks, confirmation (AID 2272;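 active = GFP response above 150% of the DMSO control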;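 note: ratio of well signal to plate DMSO mean so 100% equals DMSO level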). Particulars: S. cerevisiae MEP2-GFP strain, 3 h, at 10 µM, stronger effect = higher value.
Experiment [4] is described as follows: yeast AGP1-GFP fluorescence change, single-dose – cell-based, flow cytometry, S. cerevisiae, cherry picks, confirmation (AID 2273).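 Note: median GFP channel fluorescence over the whole cell population gate.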 Particulars: S. cerevisiae AGP1-GFP strain, 3 h, at 10 µM.
Experiment [5] can be described thus: TOR pathway CIT2 reporter hit retest – S. cerevisiae, GFP fusion, cherry picks, mother/daughter gates, confirmation (AID 2274). Particulars: S. cerevisiae CIT2-GFP strain, flow cytometry, 3 h, at 10 µM, stronger effect = higher value.
[6] abbreviates: measured here: daughter cell gate.
The mark [7] stands for this setting: measured here: mother cell gate.
[8] abbreviates: measured here: daughter cell gate response.
Where [9] appears, read: measured here: mother cell gate response.

For `Cc1ccc(NC(=S)N2CCSC2c2cccs2)cc1` (stereo unspecified), the GFP response vs DMSO in experiment [1] was 98.5% (inactive); in experiment [1] (setting [6]) it was 98.1%; in experiment [1] (setting [7]) it was 97.8%; in experiment [3], 108% (inactive). In addition, the results for the GFP response relative to DMSO in experiment [2], in experiment [2] (setting [8]) and in experiment [2] (setting [9]) were 97.7% (inactive), 99% and 97.4%, respectively. Besides, the GFP response, % of DMSO in experiment [4] is 101% (inactive); in experiment [5] it was 103% (inactive); in experiment [5] (setting [6]), 99.3%; in experiment [5] (setting [7]), 103%.
In the case of `CC(=O)c1ccc(NC(=O)CN2CCC(NC(=O)C3CCCCC3)CC2)cc1`, the GFP response vs DMSO in experiment [1] is 102% (inactive); in experiment [1] (setting [6]), 102%; in experiment [1] (setting [7]), 103%; in experiment [3], 104% (inactive). Further, the results for the GFP response relative to DMSO in experiment [2], in experiment [2] (setting [8]) and in experiment [2] (setting [9]) were 98.8% (inactive), 97.9% and 99.5%, respectively. In addition, the GFP response, % of DMSO was 95.6% (inactive) in experiment [4], 96.4% (inactive) in experiment [5], 98.3% in experiment [5] (setting [6]) and 95.6% in experiment [5] (setting [7]).
With `O=C(Cn1cc(/C=C\[N+](=O)[O-])c2ccccc21)Nc1ccccc1`, the GFP response vs DMSO in experiment [1] is 97.4% (inactive); in experiment [1] (setting [6]), 97.4%; in experiment [1] (setting [7]) it was 97.6%; in experiment [3] it was 98.3% (inactive). Also, the GFP response relative to DMSO in experiment [2] is 94.1% (inactive); in experiment [2] (setting [8]) it was 94.4%; in experiment [2] (setting [9]), 94%. Further, the GFP response, % of DMSO in experiment [4] was 94.7% (inactive); in experiment [5] it was 99.7% (inactive); in experiment [5] (setting [6]), 101%; in experiment [5] (setting [7]), 99.7%.
Turning to `Cc1cc(/C=C2/SC(=S)N(c3cccc(Cl)c3)C2=O)c(C)n1-c1cccnc1`, the GFP response vs DMSO in experiment [1] is 107% (inactive); in experiment [1] (setting [6]), 106%; in experiment [1] (setting [7]) it was 108%; in experiment [3] it was 135% (inactive). In addition, the GFP response relative to DMSO in experiment [2] is 133% (inactive); in experiment [2] (setting [8]), 125%; in experiment [2] (setting [9]), 136%. In addition, the GFP response, % of DMSO in experiment [4] is 110% (inactive); in experiment [5] it was 118% (inactive); in experiment [5] (setting [6]), 117%; in experiment [5] (setting [7]), 117%.
For `CC(=O)Nc1ccc(Nc2cc(C)nc3c(-c4ccc(Cl)cc4)c(C)nn23)cc1`, the GFP response vs DMSO in experiment [1] was 94.6% (inactive); in experiment [1] (setting [6]), 94.4%; in experiment [1] (setting [7]), 95.8%; in experiment [3], 100% (inactive). The figures for the GFP response relative to DMSO in experiment [2], in experiment [2] (setting [8]) and in experiment [2] (setting [9]) were 94.1% (inactive), 92.8% and 95.1%, respectively. For the same compound, the GFP response, % of DMSO is 95% (inactive) in experiment [4], 105% (inactive) in experiment [5], 105% in experiment [5] (setting [6]) and 104% in experiment [5] (setting [7]).
As to `N#Cc1ccc(Sc2ccccn2)c([N+](=O)[O-])c1`, the GFP response vs DMSO was 102% (inactive) in experiment [1], 101% in experiment [1] (setting [6]), 102% in experiment [1] (setting [7]) and 102% (inactive) in experiment [3]. In addition, the results for the GFP response relative to DMSO in experiment [2], in experiment [2] (setting [8]) and in experiment [2] (setting [9]) were 102% (inactive), 105% and 103%, respectively. In addition, the GFP response, % of DMSO in experiment [4] was 97.8% (inactive); in experiment [5] it was 104% (inactive); in experiment [5] (setting [6]), 99.7%; in experiment [5] (setting [7]), 105%.
Regarding `O=C(O)COc1c(-c2ccc(Cl)cc2)oc2ccccc2c1=O`, the GFP response vs DMSO in experiment [1] was 97% (inactive); in experiment [1] (setting [6]), 95.4%; in experiment [1] (setting [7]) it was 97.9%; in experiment [3] it was 102% (inactive). Further, the GFP response relative to DMSO in experiment [2] is 99.2% (inactive); in experiment [2] (setting [8]) it was 99.2%; in experiment [2] (setting [9]) it was 99.3%. The GFP response, % of DMSO in experiment [4] is 96% (inactive); in experiment [5], 96.9% (inactive); in experiment [5] (setting [6]) it was 97.2%; in experiment [5] (setting [7]) it was 96.1%.
For the compound `COC(=O)c1ccc(/C=N/OCC(=O)NCCc2ccc(OC)c(OC)c2)cc1`, the GFP response vs DMSO in experiment [1] is 99% (inactive); in experiment [1] (setting [6]), 99%; in experiment [1] (setting [7]), 98.7%; in experiment [3], 102% (inactive). The values for the GFP response relative to DMSO in experiment [2], in experiment [2] (setting [8]) and in experiment [2] (setting [9]) were 97.4% (inactive), 102% and 97.2%, respectively. Moreover, the GFP response, % of DMSO in experiment [4] is 102% (inactive); in experiment [5], 107% (inactive); in experiment [5] (setting [6]), 106%; in experiment [5] (setting [7]), 107%.
For the compound `CS(=O)(=O)c1sc(C#N)c2c1C(=O)CC(c1ccccc1)C2` (stereo unspecified), the GFP response vs DMSO is 103% (inactive) in experiment [1], 111% in experiment [1] (setting [6]), 96.6% in experiment [1] (setting [7]) and 116% (inactive) in experiment [3]. Further, the GFP response relative to DMSO in experiment [2] was 174% (active); in experiment [2] (setting [8]), 168%; in experiment [2] (setting [9]) it was 179%. Also, the GFP response, % of DMSO in experiment [4] was 117% (inactive); in experiment [5], 105% (inactive); in experiment [5] (setting [6]), 111%; in experiment [5] (setting [7]), 95.7%.
Take `COc1ccccc1N1CCN(C(=O)c2ccccc2Oc2ccccc2)CC1`: the GFP response vs DMSO in experiment [1] was 96.7% (inactive); in experiment [1] (setting [6]) it was 97%; in experiment [1] (setting [7]), 95.2%; in experiment [3], 101% (inactive). The results for the GFP response relative to DMSO in experiment [2], in experiment [2] (setting [8]) and in experiment [2] (setting [9]) were 91.8% (inactive), 92.9% and 87.3%, respectively. Moreover, the GFP response, % of DMSO in experiment [4] is 98.6% (inactive); in experiment [5] it was 98.6% (inactive); in experiment [5] (setting [6]) it was 97.6%; in experiment [5] (setting [7]) it was 93.8%.
For `O=C1C=CC(=O)N1N(c1ccccc1)c1ccccc1`, the GFP response vs DMSO in experiment [1] is 96.2% (inactive); in experiment [1] (setting [6]), 90.7%; in experiment [1] (setting [7]), 87.1%; in experiment [3], 127% (inactive). Also, the GFP response relative to DMSO is 209% (active) in experiment [2], 148% in experiment [2] (setting [8]) and 208% in experiment [2] (setting [9]). Further, the GFP response, % of DMSO in experiment [4] was 114% (inactive); in experiment [5] it was 95.9% (inactive); in experiment [5] (setting [6]), 88.9%; in experiment [5] (setting [7]), 79.8%.
As for `Cc1ccc(NC(=S)N(CCCN2CCOCC2)Cc2cccs2)c(C)c1`, the GFP response vs DMSO in experiment [1] was 97.6% (inactive); in experiment [1] (setting [6]), 97.8%; in experiment [1] (setting [7]), 97.9%; in experiment [3] it was 99.5% (inactive). Moreover, the GFP response relative to DMSO is 102% (inactive) in experiment [2], 104% in experiment [2] (setting [8]) and 101% in experiment [2] (setting [9]). For the same compound, the GFP response, % of DMSO in experiment [4] was 96% (inactive); in experiment [5] it was 99.3% (inactive); in experiment [5] (setting [6]) it was 100%; in experiment [5] (setting [7]), 98%.
Regarding `Cc1cc(=O)oc2cc(OC(C)C(=O)NC3CCCC3)ccc12` (stereo unspecified), the GFP response vs DMSO is 102% (inactive) in experiment [1], 100% in experiment [1] (setting [6]), 102% in experiment [1] (setting [7]) and 101% (inactive) in experiment [3]. Further, the figures for the GFP response relative to DMSO in experiment [2], in experiment [2] (setting [8]) and in experiment [2] (setting [9]) were 95.7% (inactive), 94.2% and 95.2%, respectively. Further, the GFP response, % of DMSO was 105% (inactive) in experiment [4], 95.9% (inactive) in experiment [5], 93.8% in experiment [5] (setting [6]) and 95.6% in experiment [5] (setting [7]).
On to `Fc1cccc(Cl)c1Cn1ncc2ccccc21`, for which the GFP response vs DMSO was 97.6% (inactive) in experiment [1], 96.1% in experiment [1] (setting [6]), 96.3% in experiment [1] (setting [7]) and 99% (inactive) in experiment [3]. Besides, the GFP response relative to DMSO in experiment [2] was 102% (inactive); in experiment [2] (setting [8]), 99.1%; in experiment [2] (setting [9]) it was 100%. Further, the GFP response, % of DMSO in experiment [4] was 101% (inactive); in experiment [5] it was 97.3% (inactive); in experiment [5] (setting [6]), 97.4%; in experiment [5] (setting [7]), 96.8%.
As to `CCc1nnc(NC(=O)c2ccc(S(=O)(=O)N(CC(C)C)CC(C)C)cc2)o1`, the GFP response vs DMSO in experiment [1] is 101% (inactive); in experiment [1] (setting [6]), 97.6%; in experiment [1] (setting [7]) it was 102%; in experiment [3], 101% (inactive). Further, the values for the GFP response relative to DMSO in experiment [2], in experiment [2] (setting [8]) and in experiment [2] (setting [9]) were 98.2% (inactive), 97.5% and 97.3%, respectively. Further, the GFP response, % of DMSO in experiment [4] is 100% (inactive); in experiment [5] it was 102% (inactive); in experiment [5] (setting [6]), 103%; in experiment [5] (setting [7]), 101%.
Take `CCOc1ccccc1N1CCN(C(=O)c2ccccc2)CC1`: the GFP response vs DMSO in experiment [1] is 97.6% (inactive); in experiment [1] (setting [6]), 98.5%; in experiment [1] (setting [7]) it was 98.8%; in experiment [3], 102% (inactive). In addition, the GFP response relative to DMSO is 101% (inactive) in experiment [2], 101% in experiment [2] (setting [8]) and 103% in experiment [2] (setting [9]). Moreover, the GFP response, % of DMSO was 101% (inactive) in experiment [4], 101% (inactive) in experiment [5], 100% in experiment [5] (setting [6]) and 99.1% in experiment [5] (setting [7]).

Values taken from PubChem BioAssay.
